Assay results taken from ChEMBL document CHEMBL1148135, “Constituents of Chinese propolis and their antiproliferative activities” (J Nat Prod, 2002).
Structures can show the parent of a compound that is named as a salt. Activity calls are given as the source filed them. The calls are words filed in the database; no cut-off is given here.

How the values were obtained:
A549 = assay: Antiproliferative activity against human A549 cells after 72 hrs by MTT assay; type: functional, cell-based; details: A549, 72 h
Method in brief: (§1)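 Cells kept in Eagle's MEM with 10% fetal calf serum. 2500 cells per well were left to attach for 24 h at 37 °C under 5% CO2, then given varying concentrations for 72 h. Samples were dissolved in DMSO and diluted in medium (DMSO <0.1%). After 2 h with MTT, formazan was read at 550 nm. EC50 was taken from the mean of four wells.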

HeLa = assay: Antiproliferative activity against human HeLa cells after 72 hrs by MTT assay; type: functional, cell-based; method in brief: as §1
HT-1080 = assay: Antiproliferative activity against human HT1080 cells after 72 hrs by MTT assay; type: functional, cell-based; details: HT-1080, 72 h; method in brief: as §1
[1] = Antiproliferative activity against mouse 26-L5 cells after 72 hrs by MTT assay; type: functional, cell-based
Method in brief: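 Murine colon 26-L5 carcinoma cells kept in RPMI with 10% fetal calf serum. 2500 cells per well were left to attach for 24 h at 37 °C under 5% CO2, then exposed for 72 h to varying concentrations in medium, from a DMSO stock (<0.1% DMSO). MTT was added for 2 h and formazan read at 550 nm. EC50 was taken from the mean of four wells.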

[2] = DPPH radical scavenging activity after 30 mins; type: functional
Method in brief: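 Samples in EtOH were vortexed with an equal volume of DPPH solution ([…] before mixing). Absorbance was read at 520 nm after 30 min.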

[3] = Antiproliferative activity against mouse B16-BL6 cells after 72 hrs by MTT assay; type: functional, cell-based; details: B16-BL6, 72 h; method in brief: as §1

Row | SMILES | EC50 (A549) [µM] | EC50 (HeLa) [µM] | EC50 (HT-1080) [µM] | EC50 [1] [µM] | Activity [2] | EC50 [3] [µM]
1 | O=C(/C=C/c1ccc(O)c(O)c1)OCCc1ccccc1 [CAFFEIC ACID PHENETHYL ESTER] | 27.9 | 2.36 | 9.5 | 0.3 | Active | 6.79
2 | O=c1cc(-c2ccccc2)oc2cc(O)c(C/C=C/c3ccccc3)c(O)c12 | > 270 | > 270 | > 270 | > 270 |  | > 270
3 | O=C(/C=C/c1ccc(O)c(O)c1)OCc1ccccc1 [BENZYL CAFFEATE] | 35 | 2.33 | 9.74 | 1.01 | Active | 9.78
4 | COc1ccc(/C=C/C(=O)O)cc1OC [O,O'-DIMETHYLCAFFEIC ACID] | > 480 | > 480 | > 480 | > 480 |  | > 480
5 | O=c1cc(-c2ccc(O)cc2)oc2cc(O)cc(O)c12 [APIGENIN] | 101 | 92.7 | 36.6 | 25 |  | 31.6
6 | COc1cc(O)c2c(=O)c(O)c(-c3ccccc3)oc2c1 [IZALPININ] | > 350 | 106 | > 350 | 30.3 |  | > 350
7 | O=c1c(O)c(-c2ccccc2)oc2cc(O)cc(O)c12 [GALANGIN] | 93.6 | 79 | 35.7 | 19.2 |  | 26.8
8 | O=c1cc(-c2ccccc2)oc2cc(O)cc(O)c12 [CHRYSIN] | 233 | 111 | 94.9 | 109 |  | 74.4
9 | COc1cc(/C=C/C(=O)OCc2ccccc2)ccc1O [BENZYL FERULATE] | 92.8 | 51.1 | 46.7 | 46.4 |  | 63.7
10 | COc1ccc(/C=C/C(=O)O)cc1O [ISOFERULIC ACID] | > 515 | > 515 | > 515 | > 515 |  | > 515
11 | O=c1[nH]cc(F)c(=O)[nH]1 [FLUOROURACIL] | 3.61 | 0.23 | 1.38 | 0.31 |  | 1.23
12 | CC[C@H](C)C(=O)O[C@H]1C(=O)c2c(O)cc(O)cc2O[C@@H]1c1ccccc1 | 160 | 116 | 143 | 78.9 |  | 185
13 | COc1cc(O)c2c(c1)O[C@H](c1ccccc1)CC2=O [PINOSTROBIN] | > 370 | 202 | 156 | 128 |  | 111
14 | O=C1C[C@@H](c2ccccc2)Oc2cc(O)cc(O)c21 [PINOCEMBRIN] | 229 | 108 | 92.4 | 75.6 |  | 68
15 | COc1cccc2c1C(=O)c1c(O)c3c(c(O)c1C2=O)C[C@@](O)(C(=O)CO)C[C@@H]3O[C@H]1C[C@H](N)[C@H](O)[C@H](C)O1 [DOXORUBICIN HYDROCHLORIDE] | 0.04 | 0.02 | 0.02 | 0.02 |  | 0.11
16 | COc1cc(O)c2c(=O)cc(-c3ccccc3)oc2c1 [TECHTOCHRYSIN] | > 370 | > 370 | 358 | 273 |  | 226
